This is a sample that favours compounds with a hit; in the whole collection about 3% have one here.
SENP8 block-1 – inhibitors of human SENP8 protease. inhibition, % at 20 µM. Q96LD8. 0.64% of 360,000 active. recombinant SENP8, Nedd8 substrate fluorescence; in the data active = inhibition mostly above about 40%, no sharp cut-off; inactive = mostly below about 27%
Apaf1 inhib – inhibitors of human Apaf-1 apoptosome; inhibition, % at 20 µM; O14727; reconstituted apoptosome caspase-3 activity, DEVD-Rh110 fluorescence; 0.71% of 330,000 active; active = inhibition of at least 40% at 20 µM;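 note: plate controls were DMSO wells for no effect and DEVD-CHO caspase inhibitor wells for full effect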
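Material: cell-free apoptosome with Apaf-1, procaspase-3 and caspase-9; Buffer or medium: Hepes pH 7.5 with detergent and BSA; Reagent: cytochrome c trigger plus (Z-DEVD)2-Rh110 caspase-3 substrate; Times: compound with Apaf-1, dATP, procaspase-3 30 min, then 50 min reaction, room temperature; Technique: Rh110 fluorescence intensity.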
SENP7 block – inhibitors of human SENP7 protease; 1.5% of 330,000 active; inhibition, % at 5 µM; recombinant SENP7, Z-RLRGG-aminoluciferin luminescence, 40 min;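 active = inhibition above about 50% at the single test dose, limit read from the data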;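 note: plate controls were DMSO with enzyme for no effect and no enzyme buffer wells for full effect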
SENP8 block-2 – SENP8 protease inhibition. Q96LD8. purified SENP8, Z-RLRGG-aminoluciferin cleavage, luminescence. inhibition, % at 10 µM. 1.2% of 330,000 active. AID 2540; in the data active = inhibition above about 50%
SENP6 block – SENP6 protease inhibition. Q9GZR1. Recombinant SENP6 catalytic domain, aminoluciferin luminescence. inhibition, % at 10 µM. 1.8% of 330,000 active. AID 2599;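 active = inhibition above about 50% at the single tested dose, limit read from the data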;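 note: plate controls were DMSO wells with enzyme for no effect and DMSO wells lacking enzyme for full effect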
Target sequence (Q9GZR1 628-1112 limits assumed): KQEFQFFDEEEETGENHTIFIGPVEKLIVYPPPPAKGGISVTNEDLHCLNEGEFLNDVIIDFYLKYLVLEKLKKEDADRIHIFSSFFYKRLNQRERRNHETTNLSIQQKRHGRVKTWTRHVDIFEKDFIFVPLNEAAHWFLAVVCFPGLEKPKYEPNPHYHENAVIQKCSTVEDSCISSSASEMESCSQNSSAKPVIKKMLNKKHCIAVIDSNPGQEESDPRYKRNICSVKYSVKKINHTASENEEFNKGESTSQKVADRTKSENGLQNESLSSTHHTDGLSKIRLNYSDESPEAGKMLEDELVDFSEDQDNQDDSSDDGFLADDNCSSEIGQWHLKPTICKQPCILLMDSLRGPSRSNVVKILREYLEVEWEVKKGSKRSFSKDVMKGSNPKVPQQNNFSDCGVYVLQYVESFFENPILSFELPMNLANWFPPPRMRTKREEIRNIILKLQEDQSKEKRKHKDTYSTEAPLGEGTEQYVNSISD
UBC13 polyUb – human UBC13 polyubiquitination inhibition; 0.47% of 330,000 active; P61088; AID 485273; inhibition, % at 20 µM; UBC13 polyubiquitin chain formation, TR-FRET; in the data active = inhibition above about 45%, passing the limit was not always enough
SENP8 confirm – confirmation of human SENP8 protease inhibitors; shares compounds with SENP7 block; Recombinant SENP8, Z-RLRGG-aminoluciferin luminescence, 60 min; inhibition, % at 12.5 µM; 40% of 6,200 active; AID 488912;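 active = mean inhibition across replicates above about 50%, limit read from the data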
SENP6 confirm – confirmation of human SENP6 protease inhibitors | recombinant SENP6, Z-RLRGG-aminoluciferin luminescence | inhibition, % at 12.5 µM | shares compounds with SENP7 block | 58% of 6,200 active
SENP7 conf – confirmation of human SENP7 protease inhibitors. recombinant SENP7, Z-RLRGG-aminoluciferin luminescence, 40 min. inhibition, % at 12.5 µM. shares compounds with SENP7 block. 69% of 6,200 active
Casp3 SENP sel – caspase-3 inhibition (SENP selectivity assay) | inhibition, % at 12.5 µM | shares compounds with SENP7 block | purified caspase-3, Z-DEVD-aminoluciferin luminescence, 60 min | 60% of 6,200 active;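 active = mean inhibition above about 50%, limit read from the data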;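 note: plate controls were enzyme with DMSO for no effect and wells without caspase-3 for full effect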
Target sequence (P42574 28-227 limits assumed): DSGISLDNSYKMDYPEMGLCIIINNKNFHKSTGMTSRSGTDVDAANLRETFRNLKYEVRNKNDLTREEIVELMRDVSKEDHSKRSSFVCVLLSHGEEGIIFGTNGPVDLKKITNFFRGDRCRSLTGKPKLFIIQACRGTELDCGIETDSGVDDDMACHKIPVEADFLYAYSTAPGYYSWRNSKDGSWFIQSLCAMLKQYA
Luc interf – interferes with luciferase luminescence in SENP counter-screen | 39% of 6,200 active | shares compounds with SENP7 block | AID 488919 | Pre-incubated SENP8/Z-RLRGG-aminoluciferin, luciferase luminescence interference | inhibition, % at 12.5 µM;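 active = mean inhibition above about 50% when retested at one dose, limit read from the data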;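 note: plate controls were DMSO wells with completed reaction for no effect and substrate without enzyme for full effect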
The depositor's hits bear a star; i = inactive; · = no result given.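 Rule for the calls, unless noted: active = mean inhibition above about 50% in the one-dose retest (limit read from the data); inactive = the rest.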

SMILES	SENP8 block-1	Apaf1 inhib	SENP7 block	SENP8 block-2	SENP6 block	UBC13 polyUb	SENP8 confirm	SENP6 confirm	SENP7 conf	Casp3 SENP sel	Luc interf
Cc1ccc(Oc2cc(-n3nc(C)cc3C)ncn2)cc1	16.4	4.1	46.5	20.2	53.8*	4.5	36.8	38.7	73.4*	38.2	23.8
Cc1ccc(C2=C/C(=C/c3cccs3)C(=O)O2)cc1	10.3	-7.7	70.8*	33.8	74.2*	-25.2	-10.3	-2.4	5.1	19.4	4.2
O=c1c2ccccc2oc2cc(-c3ccc4cc[nH]c4c3)ccc12	i	12.9	-13.2	-11.3	-22.5	1.7	·	·	·	·	·
CCOC1=C2[C@@H](CN(S(=O)(=O)c3ccc(C)cc3)[C@H]2c2ccccc2F)[C@H]2C(=O)N(c3ccccc3)C(=O)[C@H]2C1	11.1	·	·	·	·	·	·	·	·	·	·
COCCCN1C(=O)C(CC(=O)NCCCN(C)C)CC(C(=O)N2CCCCCC2)=C1C (centres undefined)	11.2	·	·	·	·	·	·	·	·	·	·
CC(C)c1cc(C(=O)N2CCCC(CCC(=O)N3CCN(c4ccccn4)CC3)C2)no1 (centres undefined)	1.3	1.7	2.3	-6.6	4.5	-13.5	·	·	·	·	·
Cc1cccc(-c2noc(-c3cc4ccccc4oc3=O)n2)c1	-488.0	10.8	81.5*	0.2	11.5	28.5	19.7	21.2	21.0	37.9	2.7
CC(=O)c1cnc2cc(-c3ccccc3)nn2c1C	-276.7	1.0	-5.3	-15.5	-11.6	7.1	·	·	·	·	·
Cc1cc2c(cc1C)CN(c1ccccc1)C2	21.8	-8.5	42.7	56.7*	59.0*	-13.8	50.9*	38.7	79.4*	79.1*	69.7*
O=C(c1cc2nc(-c3ccc(F)cc3)cc(C(F)(F)F)n2n1)N1CCCCC1c1cccnc1 (centres undefined)	-373.3	9.7	1.1	1.7	-2.9	-1.2	·	·	·	·	·
CSc1nnc2c(n1)[nH]c1c(C)cccc12	4.7	5.8	17.8	0.6	-7.9	-15.4	·	·	·	·	·
Nc1nc2ccccc2n1/N=C/c1ccc(Br)cc1	13.1	14.7	-1.4	66.9*	76.1*	13.5	60.3*	62.6*	90.3*	48.7	10.4
CCOC(=O)c1csc(NC(=O)c2ccc(C#N)cc2)n1	13.7	8.5	-5.0	-7.7	-8.5	0.1	·	·	·	·	·
O=C1[C@H]2[C@@H](c3ccc(F)cc3)N3C(=O)N(c4ccc(Br)cc4)C(=O)[C@@]3(Cc3ccccc3)[C@H]2C(=O)N1C1CCCCC1	8.4	9.9	2.5	0.2	-2.5	-64.9	·	·	·	·	·
FC(F)(F)c1cc(Cl)c2nc(-c3ccccc3)cn2c1	-222.7	9.0	86.8*	76.0*	83.3*	4.0	46.1	81.3*	94.4*	68.7*	47.1
CN(C)c1ccc(/C=N/Nc2nc3ccccc3o2)cc1	-290.8	7.9	96.7*	77.5*	77.5*	4.4	22.5	79.3*	97.3*	43.6	11.2
O=c1nc2c(-c3ccccc3F)n[nH]n2c2ccccc12	-271.6	0.2	90.0*	90.2*	85.3*	15.5	79.4*	92.3*	99.8*	92.8*	53.2*
CC1CCCN(c2ccc3nc4ccccc4c(=O)n3n2)C1 (centres undefined)	-175.7	-1.9	49.5	35.5	60.7*	3.9	45.6	51.8*	81.1*	82.7*	20.5
Cc1nc2cc(NC(=O)Nc3cccc4ccccc34)ccc2n1C	-131.1	-2.2	79.9*	26.2	39.3	6.7	18.8	20.8	74.4*	70.9*	8.9
O=C(O)c1ccc(NCCC2=CCCCC2)c([N+](=O)[O-])c1	17.4	10.3	11.5	81.9*	85.6*	-12.7	3.7	86.8*	96.9*	88.3*	78.0*
CN(C)CCCn1c(=O)n(CCc2ccccc2)c(=O)c2c3c(sc21)CCCCC3	14.7	21.9	5.2	-4.6	-14.0	38.9	·	·	·	·	·
CC(=O)Nc1ccc(N=Cc2c(O)c(C(=O)Nc3ccccc3)cc3ccccc23)cc1	·	4.4	30.3	72.4*	45.1	-96.3	20.7	15.8	19.6	14.4	10.9
C/C(=N\OCC(=O)Nc1nc2ccccc2s1)c1ccccc1	9.2	11.9	13.2	26.1	45.3	-10.5	·	·	·	·	·
COP1(=O)C=C[C@H](N(Cc2ccccc2)S(=O)(=O)c2ccccc2[N+](=O)[O-])[C@@H](C)O1 (some centres undefined)	16.3	-4.9	-0.9	3.0	-19.2	3.6	·	·	·	·	·
Cc1cccc(N=C2NC(=O)/C(=C/c3cccs3)S2)c1	-8.4	9.0	6.7	7.4	52.1*	-22.2	6.4	16.3	22.9	15.8	5.9
SMILES	SENP8 block-1	Apaf1 inhib	SENP7 block	SENP8 block-2	SENP6 block	UBC13 polyUb	SENP8 confirm	SENP6 confirm	SENP7 conf	Casp3 SENP sel	Luc interf
CC(=O)Nc1ccc2nc(NC(=O)c3ccco3)sc2c1	-372.6	-3.5	66.3*	33.6	68.3*	-7.6	57.2*	54.3*	85.9*	84.5*	21.8
C1=CC2=NC34CCCCC3CC3=C(CCCC3)N4C2=CC1=NC1CCCCC1 (centres undefined)	25.4	36.7	2.5	13.4	51.2*	-144.4	-25.0	-17.3	-10.8	-11.1	-7.2
COc1ccc(/C=N/OC(=O)Nc2ccccc2OC)cc1	18.5	7.9	81.0*	72.0*	42.5	8.5	19.8	86.6*	22.0	83.1*	33.3
CC(O)c1nc2cc([N+](=O)[O-])ccc2n1Cc1ccccc1 (centres undefined)	29.6	3.2	-9.8	12.2	17.6	-2.8	·	·	·	·	·
CC1CCCC(NC(=O)C2CCN(S(=O)(=O)c3cnc[nH]3)CC2)C1C (centres undefined)	5.0	-9.5	0.7	-4.1	-1.5	9.9	·	·	·	·	·
Cc1ccc(NC(=O)CSc2ccc(-c3ccccn3)nn2)cc1F	-1.4	0.6	5.5	-1.1	-13.5	7.0	·	·	·	·	·
COc1ccc(-c2coc3cc(O)c(OC)cc3c2=O)cc1	-494.7	-0.9	53.4*	38.7	45.8	4.4	27.2	27.3	74.7*	75.0*	55.8*
O=C1C=C(c2cccc3c2oc2ccccc23)C[C@@H](c2ccc(F)cc2)C1	6.6	5.7	-0.6	6.3	-1.9	-12.0	·	·	·	·	·
CCN1CCN(CCCNC(=O)C2c3ccccc3C(=O)N(c3ccc(OC)cc3)C2c2ccc(OC)cc2)CC1 (centres undefined)	12.3	-5.9	1.3	-2.4	-26.7	20.4	·	·	·	·	·
Cc1csc(-c2coc3cc(O)cc(C)c3c2=O)n1	6.2	-9.0	4.0	91.0*	95.0*	-4.7	43.4	92.4*	98.5*	90.1*	26.9
OCCNc1nc(Nc2ccccc2Cl)nc(N2CCCC2)n1	10.8	0.3	-6.2	6.4	-2.3	9.1	·	·	·	·	·
COc1ccc(/C=C2/SC(=S)N(CCC(=O)O)C2=O)cc1	12.7	-9.9	85.0*	97.5*	98.4*	-8.6	97.7*	100.4*	103.5*	64.8*	81.3*

Source: PubChem (Sanford-Burnham Center for Chemical Genomics)
